Assay results from ChEMBL document CHEMBL3272249, “Esters of N-tert-butylarterenol. Long-acting new bronchodilators with reduced cardiac effects” (J Med Chem, 1976).

What was measured:
Canis familiaris [1] = experiment: Cardiotoxicity in spontaneously respiring dog assessed as degree of increase in heart rate at 30 to 60 mg/kg, iv relative to control; format: toxicity, organism-based, Canis lupus familiaris; set-up: dose 30-60 mg/kg, route intravenous; settings: in vivo
How it was run: (§1)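 Anesthetized, spontaneously respiring dogs. Heart rate was taken from a lead II EKG, and blood pressure from the right femoral artery by transducer. The increase in heart rate (beats/min) was scored on a graded scale with more than 4 dogs per dose, and its duration was recorded. Drugs were dissolved fresh in distilled water, diluted in physiological saline and kept on ice.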

Canis familiaris [2] = experiment: Cardiotoxicity in spontaneously respiring dog assessed as degree of increase in heart rate at 2000 to 2700 mg/kg, it relative to control; format: toxicity, organism-based, Canis lupus familiaris; set-up: dose 2000-2700 mg/kg, route endotracheal; settings: in vivo, inhaled_or_intranasal; how it was run: as §1
Canis familiaris [3] = experiment: Cardiotoxicity in spontaneously respiring dog assessed as time of increase in heart rate at 2000 to 2700 mg/kg, it relative to control; format: toxicity, organism-based, Canis lupus familiaris; set-up: dose 2000-2700 mg/kg, route endotracheal; settings: in vivo, inhaled_or_intranasal; how it was run: as §1
Canis familiaris [4] = experiment: Bronchodilator activity in dog assessed as time of inhibition of carbachol or histamine-induced bronchoconstriction at 30 to 60 mg/kg, iv relative to control; format: functional, Canis lupus familiaris; settings: dose mg/kg 30-60
How it was run: (§2)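 Dog airway model: anesthetized, cannulated via a nonbreathing valve, with airway pressure changes recorded after iv carbachol (2–4 μg/kg) or histamine diphosphate (20–50 μg/kg) challenge, each agonist in different animals. Compounds were given iv, intraduodenally or intratracheally from fresh aqueous stocks diluted in saline. Duration (h) of inhibition of induced bronchoconstriction was followed, and the two agonist datasets were pooled.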

Canis familiaris [5] = experiment: Bronchodilator activity in dog assessed as time of inhibition of carbachol or histamine-induced bronchoconstriction at 2000 to 2700 mg/kg, it relative to control; format: functional, Canis lupus familiaris; settings: dose mg/kg 2000-2700; route endotracheal; how it was run: as §2
Canis familiaris [6] = experiment: Bronchodilator activity in dog assessed as degree of inhibition of carbachol or histamine-induced bronchoconstriction at 30 to 60 mg/kg, iv relative to control; format: functional, Canis lupus familiaris; settings: dose mg/kg 30-60
How it was run: (§3)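 Anesthetized dogs, trachea cannulated with a nonbreathing valve. Bronchoconstriction induced by iv carbachol (2–4 μg/kg) or histamine diphosphate (20–50 μg/kg) in separate animals, and airway pressure recorded by transducer. Drug stocks were made fresh in distilled water, diluted in saline and kept on ice. Read-out was percent inhibition of control constriction, averaged over at least three dogs per dose at the higher dose. Carbachol and histamine data were combined.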

Canis familiaris [7] = experiment: Bronchodilator activity in dog assessed as degree of inhibition of carbachol or histamine-induced bronchoconstriction at 2000 to 2700 mg/kg, it relative to control; format: functional, Canis lupus familiaris; settings: dose mg/kg 2000-2700; route endotracheal; how it was run: as §3
Canis familiaris [8] = experiment: Bronchodilator activity in dog assessed as time of inhibition of carbachol or histamine-induced bronchoconstriction at 300 to 1200 mg/kg, it relative to control; format: functional, Canis lupus familiaris; settings: dose mg/kg 300-1200; route endotracheal; how it was run: as §2
Canis familiaris [9] = experiment: Bronchodilator activity in dog assessed as time of inhibition of carbachol or histamine-induced bronchoconstriction at 140 to 280 mg/kg, iv relative to control; format: functional, Canis lupus familiaris; settings: dose mg/kg 140-280; how it was run: as §2
Canis familiaris [10] = experiment: Bronchodilator activity in dog assessed as time of inhibition of carbachol or histamine-induced bronchoconstriction at 140 mg/kg, id relative to control; format: functional, Canis lupus familiaris; settings: route intraduodenal; how it was run: as §2
Canis familiaris [11] = experiment: Bronchodilator activity in dog assessed as degree of inhibition of carbachol or histamine-induced bronchoconstriction at 300 to 1200 mg/kg, it relative to control; format: functional, Canis lupus familiaris; settings: dose mg/kg 300-1200; route endotracheal; how it was run: as §3
Canis familiaris [12] = experiment: Bronchodilator activity in dog assessed as degree of inhibition of carbachol or histamine-induced bronchoconstriction at 140 to 280 mg/kg, iv relative to control; format: functional, Canis lupus familiaris; settings: dose mg/kg 140-280; how it was run: as §3
Canis familiaris [13] = experiment: Bronchodilator activity in dog assessed as degree of inhibition of carbachol or histamine-induced bronchoconstriction at 140 mg/kg, id relative to control; format: functional; settings: Canis lupus familiaris, route intraduodenal; how it was run: as §3
Canis familiaris [14] = experiment: Cardiotoxicity in spontaneously respiring dog assessed as degree of increase in heart rate at 35 to 140 mg/kg, iv relative to control; format: toxicity, organism-based, Canis lupus familiaris; set-up: dose 35-140 mg/kg, route intravenous; settings: in vivo; how it was run: as §1
Canis familiaris [15] = experiment: Cardiotoxicity in spontaneously respiring dog assessed as degree of increase in heart rate at 70 to 280 mg/kg, id relative to control; format: toxicity, organism-based, Canis lupus familiaris; set-up: dose 70-280 mg/kg, route intraduodenal; settings: in vivo, other; how it was run: as §1
Canis familiaris [16] = experiment: Cardiotoxicity in spontaneously respiring dog assessed as time of increase in heart rate at 35 to 140 mg/kg, iv relative to control; format: toxicity, organism-based, Canis lupus familiaris; set-up: dose 35-140 mg/kg, route intravenous; settings: in vivo; how it was run: as §1
Canis familiaris [17] = experiment: Cardiotoxicity in spontaneously respiring dog assessed as time of increase in heart rate at 70 to 280 mg/kg, id relative to control; format: toxicity, organism-based, Canis lupus familiaris; set-up: dose 70-280 mg/kg, route intraduodenal; settings: in vivo, other
How it was run: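 Anesthetized, spontaneously respiring dogs. Heart rate monitored by lead II EKG, with blood pressure taken from the right femoral artery by pressure transducer and recorded on a polygraph. Drug stocks made fresh in distilled water, diluted in physiological saline and kept on ice. Dosing was iv, id or it as listed. The duration of the heart-rate increase was recorded in h, with more than 4 dogs per dose.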

Canis familiaris [18] = experiment: Bronchodilator activity in dog assessed as time of inhibition of carbachol or histamine-induced bronchoconstriction at 35 to 140 mg/kg, iv relative to control; format: functional, Canis lupus familiaris; settings: dose mg/kg 35-140; how it was run: as §2
Canis familiaris [19] = experiment: Bronchodilator activity in dog assessed as time of inhibition of carbachol or histamine-induced bronchoconstriction at 70 to 280 mg/kg, id relative to control; format: functional, Canis lupus familiaris; settings: dose mg/kg 70-280; route intraduodenal
How it was run: (§4)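 Anesthetized dogs with an airway cannula and a nonbreathing valve. Bronchoconstriction was induced by iv carbachol (2–4 μg/kg) or histamine diphosphate (20–50 μg/kg) and read as change in airway pressure by transducer. Each compound was tested against both agonists in different dogs, and the results were combined and averaged. Effect is % inhibition of control constriction, with at least three dogs per dose. Drugs were dissolved fresh in distilled water, diluted in saline and kept on ice.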

Canis familiaris [20] = experiment: Bronchodilator activity in dog assessed as time of inhibition of carbachol or histamine-induced bronchoconstriction at 540 to 1080 mg/kg, it relative to control; format: functional, Canis lupus familiaris; settings: dose mg/kg 540-1080; route endotracheal; how it was run: as §4
Canis familiaris [21] = experiment: Bronchodilator activity in dog assessed as degree of inhibition of carbachol or histamine-induced bronchoconstriction at 35 to 140 mg/kg, iv relative to control; format: functional, Canis lupus familiaris; settings: dose mg/kg 35-140; how it was run: as §3
Canis familiaris [22] = experiment: Bronchodilator activity in dog assessed as degree of inhibition of carbachol or histamine-induced bronchoconstriction at 70 to 280 mg/kg, id relative to control; format: functional, Canis lupus familiaris; settings: dose mg/kg 70-280; route intraduodenal; how it was run: as §3
Canis familiaris [23] = experiment: Bronchodilator activity in dog assessed as degree of inhibition of carbachol or histamine-induced bronchoconstriction at 540 to 1080 mg/kg, it relative to control; format: functional, Canis lupus familiaris; settings: dose mg/kg 540-1080; route endotracheal; how it was run: as §3
Canis familiaris [24] = experiment: Cardiotoxicity in spontaneously respiring dog assessed as time of increase in heart rate at 540 to 1080 mg/kg, it relative to control; settings: in vivo
Canis familiaris [25] = experiment: Cardiotoxicity in spontaneously respiring dog assessed as degree of increase in heart rate at 540 to 1080 mg/kg, intratracheal relative to control; settings: in vivo
Canis familiaris [26] = experiment: Bronchodilator activity in dog assessed as time of inhibition of carbachol or histamine-induced bronchoconstriction at 590 to 1180 mg/kg, it relative to control; settings: dose mg/kg 590-1180; route endotracheal
Canis familiaris [27] = experiment: Bronchodilator activity in dog assessed as degree of inhibition of carbachol or histamine-induced bronchoconstriction at 590 to 1180 mg/kg, it relative to control; settings: dose mg/kg 590-1180; route endotracheal
Canis familiaris [28] = experiment: Cardiotoxicity in spontaneously respiring dog assessed as degree of increase in heart rate at 25 to 100 mg/kg, iv relative to control; format: toxicity, organism-based, Canis lupus familiaris; set-up: dose 25-100 mg/kg, route intravenous; settings: in vivo; how it was run: as §1
Canis familiaris [29] = experiment: Cardiotoxicity in spontaneously respiring dog assessed as time of increase in heart rate at 25 to 100 mg/kg, iv relative to control; format: toxicity, organism-based, Canis lupus familiaris; set-up: dose 25-100 mg/kg, route intravenous; settings: in vivo; how it was run: as §1
Canis familiaris [30] = experiment: Bronchodilator activity in dog assessed as time of inhibition of carbachol or histamine-induced bronchoconstriction at 50 to 100 mg/kg, id relative to control; format: functional, Canis lupus familiaris; settings: dose mg/kg 50-100; route intraduodenal; how it was run: as §4
Canis familiaris [31] = experiment: Bronchodilator activity in dog assessed as time of inhibition of carbachol or histamine-induced bronchoconstriction at 25 to 100 mg/kg, iv relative to control; format: functional, Canis lupus familiaris; settings: dose mg/kg 25-100; how it was run: as §2
Canis familiaris [32] = experiment: Bronchodilator activity in dog assessed as degree of inhibition of carbachol or histamine-induced bronchoconstriction at 50 to 100 mg/kg, id relative to control; format: functional, Canis lupus familiaris; settings: dose mg/kg 50-100; route intraduodenal; how it was run: as §3
Canis familiaris [33] = experiment: Bronchodilator activity in dog assessed as degree of inhibition of carbachol or histamine-induced bronchoconstriction at 25 to 100 mg/kg, iv relative to control; format: functional, Canis lupus familiaris; settings: dose mg/kg 25-100; how it was run: as §3

CC(C)(C)NC[C@H](O)c1ccc(OC(=O)c2ccccc2)c(OC(=O)c2ccccc2)c1.Cl
Activity (Canis familiaris [1]): 40%
Activity (Canis familiaris [2]): 20%
Time (Canis familiaris [3]): 1 h
Time (Canis familiaris [4]): <4 h
Time (Canis familiaris [5]): 4 h
inhibition (INH) (Canis familiaris [6]): 45%
inhibition (INH) (Canis familiaris [7]): >70%

CS(=O)(=O)O.Cc1cccc(C(=O)Oc2ccc([C@@H](O)CNC(C)(C)C)cc2OC(=O)c2cccc(C)c2)c1
Time (Canis familiaris [8]): <4 h
Time (Canis familiaris [9]): >3 h
Time (Canis familiaris [10]): 2 h
inhibition (INH) (Canis familiaris [11]): 45%
inhibition (INH) (Canis familiaris [12]): >70%
inhibition in vivo at 140 mg/kg (Canis familiaris [13]): 45%

CS(=O)(=O)O.Cc1ccc(C(=O)Oc2ccc([C@@H](O)CNC(C)(C)C)cc2OC(=O)c2ccc(C)cc2)cc1
Activity (Canis familiaris [14]): 20%
Activity (Canis familiaris [15]): 20%
Time (Canis familiaris [16]): 2 h
Time (Canis familiaris [17]): 2 h
Time (Canis familiaris [18]): >5 h
Time (Canis familiaris [19]): >5 h
Time (Canis familiaris [20]): >5 h
inhibition (INH) (Canis familiaris [21]): >70%
inhibition (INH) (Canis familiaris [22]): >70%
inhibition (INH) (Canis familiaris [23]): 45%
Time (Canis familiaris [24]): < 1 h
Activity (Canis familiaris [25]): 5%

CS(=O)(=O)O.Cc1cc(C)cc(C(=O)Oc2ccc([C@@H](O)CNC(C)(C)C)cc2OC(=O)c2cc(C)cc(C)c2)c1
Time (Canis familiaris [26]): <3 h
inhibition (INH) (Canis familiaris [27]): 20%

COc1ccc(C(=O)Oc2ccc([C@@H](O)CNC(C)(C)C)cc2OC(=O)c2ccc(OC)cc2)cc1.Cl
Activity (Canis familiaris [28]): 20%
Time (Canis familiaris [29]): < 2 h
Time (Canis familiaris [30]): <3 h
Time (Canis familiaris [31]): 1 h
inhibition (INH) (Canis familiaris [32]): 20%
inhibition (INH) (Canis familiaris [33]): 20%
